Measured values taken from ChEMBL document CHEMBL1781932 (J Med Chem, 2011).
In brackets after ≈: the same amount, converted by molar mass.

Assays:
Type in all cases: functional
Acinetobacter baumannii = experiment: Antimicrobial activity against tetracycline-susceptible Acinetobacter baumannii isolate 110 by CLSI dilution method
Procedure, shortened: (§1)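 Broth microdilution per CLSI in fresh cation-adjusted Mueller Hinton broth, kept at 4 °C before testing, with defibrinated horse blood added as appropriate. Strains were from ATCC. MIC in µg/mL. Runs were accepted when comparator antibiotics against ATCC quality-control strains fell within recommended ranges.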

Staphylococcus aureus [1] = experiment: Antimicrobial activity against tetracycline-resistant Staphylococcus aureus isolate 158 harboring tetK gene by CLSI dilution method
Enterococcus faecalis [2] = experiment: Antimicrobial activity against tetracycline-susceptible Enterococcus faecalis isolate 103 by CLSI dilution method; procedure, shortened: as §1
Klebsiella pneumoniae [3] = experiment: Antimicrobial activity against tetracycline-resistant Klebsiella pneumoniae isolate 153 harboring tetA gene by CLSI dilution method
Pseudomonas aeruginosa = experiment: Antimicrobial activity against tetracycline-susceptible Pseudomonas aeruginosa isolate 111 by CLSI dilution method; procedure, shortened: as §1
Enterobacter cloacae = experiment: Antimicrobial activity against tetracycline-susceptible Enterobacter cloacae isolate 108 by CLSI dilution method; procedure, shortened: as §1
Streptococcus pneumoniae [4] = experiment: Antimicrobial activity against tetracycline-resistant Streptococcus pneumoniae isolate 160 harboring tetM gene by CLSI dilution method
Staphylococcus aureus [5] = experiment: Antimicrobial activity against tetracycline-susceptible Staphylococcus aureus isolate 101 by CLSI dilution method
Escherichia coli [6] = experiment: Antimicrobial activity against tetracycline-resistant Escherichia coli isolate 155 harboring tetA gene by CLSI dilution method
Klebsiella pneumoniae [7] = experiment: Antimicrobial activity against tetracycline-susceptible Klebsiella pneumoniae isolate 109 by CLSI dilution method; procedure, shortened: as §1
Enterococcus faecalis [8] = experiment: Antimicrobial activity against tetracycline-resistant Enterococcus faecalis isolate 159 harboring […] gene by CLSI dilution method
Streptococcus pneumoniae [9] = experiment: Antimicrobial activity against tetracycline-susceptible Streptococcus pneumoniae isolate 106 by CLSI dilution method; procedure, shortened: as §1
Staphylococcus aureus [10] = experiment: Antimicrobial activity against methicillin-, tetracycline-resistant Staphylococcus aureus isolate 161 harboring tetM gene by CLSI dilution method
Escherichia coli [11] = experiment: Antimicrobial activity against tetracycline-susceptible Escherichia coli isolate 107 by CLSI dilution method; procedure, shortened: as §1

Structure (SMILES) | MIC (Acinetobacter baumannii) [µg/mL] | MIC (Staphylococcus aureus [1]) [µg/mL] | MIC (Enterococcus faecalis [2]) [µg/mL] | MIC (Klebsiella pneumoniae [3]) [µg/mL] | MIC (Pseudomonas aeruginosa) [µg/mL] | MIC (Enterobacter cloacae) [µg/mL] | MIC (Streptococcus pneumoniae [4]) [µg/mL] | MIC (Staphylococcus aureus [5]) [µg/mL] | MIC (Escherichia coli [6]) [µg/mL] | MIC (Klebsiella pneumoniae [7]) [µg/mL] | MIC (Enterococcus faecalis [8]) [µg/mL] | MIC (Streptococcus pneumoniae [9]) [µg/mL] | MIC (Staphylococcus aureus [10]) [µg/mL] | MIC (Escherichia coli [11]) [µg/mL]
CN(C)Cc1ccc2c(F)c3c(c(O)c2c1)C(=O)C1=C(O)[C@]2(O)C(=O)C(C(N)=O)=C(O)[C@@H](N(C)C)[C@@H]2C[C@@H]1C3 | 0.5 (≈ 0.927 µM) | 0.25 (≈ 0.463 µM) | 0.25 (≈ 0.463 µM) | 4 (≈ 7.41 µM) | 32 (≈ 59.3 µM) | 4 (≈ 7.41 µM) | 8 (≈ 14.8 µM) | 0.5 (≈ 0.927 µM) | 4 (≈ 7.41 µM) | 2 (≈ 3.71 µM) | 1 (≈ 1.85 µM) | 0.0156 (≈ 0.0289 µM) |  | 
CN(C)C1CN(Cc2ccc3cc4c(c(O)c3c2)C(=O)C2=C(O)[C@]3(O)C(=O)C(C(N)=O)=C(O)[C@@H](N(C)C)[C@@H]3C[C@@H]2C4)C1 | 4 (≈ 6.94 µM) | 1 (≈ 1.73 µM) | 1 (≈ 1.73 µM) | 8 (≈ 13.9 µM) | > 32 |  | 1 (≈ 1.73 µM) | 2 (≈ 3.47 µM) | 16 (≈ 27.7 µM) |  |  | 0.0625 (≈ 0.108 µM) |  | 
CN(C)[C@@H]1C(O)=C(C(N)=O)C(=O)[C@@]2(O)C(O)=C3C(=O)c4c(cc5ccc(CN6CC(C#N)C6)cc5c4O)C[C@H]3C[C@@H]12 |  | 1 (≈ 1.79 µM) | 1 (≈ 1.79 µM) | 32 (≈ 57.3 µM) | > 32 |  | 1 (≈ 1.79 µM) | 1 (≈ 1.79 µM) | > 32 | 8 (≈ 14.3 µM) | 4 (≈ 7.16 µM) | 0.25 (≈ 0.448 µM) | 2 (≈ 3.58 µM) | 4 (≈ 7.16 µM)
COc1c2c(c(O)c3cc(CNC(C)(C)C)ccc13)C(=O)C1=C(O)[C@]3(O)C(=O)C(C(N)=O)=C(O)[C@@H](N(C)C)[C@@H]3C[C@@H]1C2 | 2 (≈ 3.45 µM) | 0.25 (≈ 0.431 µM) | 0.25 (≈ 0.431 µM) | 8 (≈ 13.8 µM) | 16 (≈ 27.6 µM) |  | 0.5 (≈ 0.863 µM) | 0.25 (≈ 0.431 µM) | 8 (≈ 13.8 µM) |  |  | 0.0156 (≈ 0.0269 µM) |  | 1 (≈ 1.73 µM)
COc1c2c(c(O)c3cc(CN(C)C)ccc13)C(=O)C1=C(O)[C@]3(O)C(=O)C(C(N)=O)=C(O)[C@@H](N(C)C)[C@@H]3C[C@@H]1C2 | 1 (≈ 1.81 µM) | 0.25 (≈ 0.453 µM) | 0.25 (≈ 0.453 µM) |  | 32 (≈ 58 µM) |  | 0.25 (≈ 0.453 µM) | 0.25 (≈ 0.453 µM) | 8 (≈ 14.5 µM) | 4 (≈ 7.25 µM) |  | 0.0156 (≈ 0.0283 µM) | 2 (≈ 3.63 µM) | 
CN(C)c1c2c(c(O)c3cc(CN4CCCC4)ccc13)C(=O)C1=C(O)[C@]3(O)C(=O)C(C(N)=O)=C(O)[C@@H](N(C)C)[C@@H]3C[C@@H]1C2 | 16 (≈ 27.1 µM) | 0.5 (≈ 0.846 µM) | 0.25 (≈ 0.423 µM) | 32 (≈ 54.2 µM) | > 32 | 16 (≈ 27.1 µM) |  | 0.5 (≈ 0.846 µM) | 8 (≈ 13.5 µM) |  | 2 (≈ 3.39 µM) | < 0.0156 | 2 (≈ 3.39 µM) | 2 (≈ 3.39 µM)
COc1c2c(c(O)c3cc(F)ccc13)C(=O)C1=C(O)[C@]3(O)C(=O)C(C(N)=O)=C(O)[C@@H](N(C)C)[C@@H]3C[C@@H]1C2 | 1 (≈ 1.95 µM) | 0.125 (≈ 0.244 µM) | 0.5 (≈ 0.976 µM) | > 32 | > 32 | > 32 | 8 (≈ 15.6 µM) | 0.125 (≈ 0.244 µM) | 16 (≈ 31.2 µM) | 32 (≈ 62.4 µM) |  |  | 0.5 (≈ 0.976 µM) | 16 (≈ 31.2 µM)
CN(C)Cc1cccc2c(O)c3c(cc12)C[C@H]1C[C@H]2[C@H](N(C)C)C(O)=C(C(N)=O)C(=O)[C@@]2(O)C(O)=C1C3=O | 16 (≈ 30.7 µM) | 0.5 (≈ 0.959 µM) | 1 (≈ 1.92 µM) | > 32 | > 32 | > 32 | 2 (≈ 3.83 µM) | 1 (≈ 1.92 µM) | > 32 |  | 32 (≈ 61.4 µM) | 0.25 (≈ 0.479 µM) |  | 4 (≈ 7.67 µM)
CN(C)[C@@H]1C(O)=C(C(N)=O)C(=O)[C@@]2(O)C(O)=C3C(=O)c4c(cc5c(CN6CCC6)cccc5c4O)C[C@H]3C[C@@H]12 | 32 (≈ 60 µM) | 0.5 (≈ 0.937 µM) | 2 (≈ 3.75 µM) | > 32 | > 32 |  | 2 (≈ 3.75 µM) | 1 (≈ 1.87 µM) | > 32 | 16 (≈ 30 µM) |  | 0.25 (≈ 0.469 µM) | 4 (≈ 7.5 µM) | 8 (≈ 15 µM)
CN(C)[C@@H]1C(O)=C(C(N)=O)C(=O)[C@@]2(O)C(O)=C3C(=O)c4c(cc5c(N)cccc5c4O)C[C@H]3C[C@@H]12 | 8 (≈ 16.7 µM) | 2 (≈ 4.17 µM) | 4 (≈ 8.34 µM) | > 32 | > 32 | > 32 |  | 2 (≈ 4.17 µM) | > 32 | > 32 |  | 2 (≈ 4.17 µM) | 4 (≈ 8.34 µM) | > 32
CN(C)[C@@H]1C(O)=C(C(N)=O)C(=O)[C@@]2(O)C(O)=C3C(=O)c4c(cc5cc(N)ccc5c4O)C[C@H]3C[C@@H]12 | 16 (≈ 33.4 µM) |  | 4 (≈ 8.34 µM) | > 32 | > 32 | > 32 | 8 (≈ 16.7 µM) |  | > 32 | > 32 |  | 2 (≈ 4.17 µM) |  | > 32
CN(C)[C@@H]1C(O)=C(C(N)=O)C(=O)[C@@]2(O)C(O)=C3C(=O)c4c(cc5ccc(CN6CCC6)cc5c4O)C[C@H]3C[C@@H]12 |  | 0.5 (≈ 0.937 µM) | 0.5 (≈ 0.937 µM) | 8 (≈ 15 µM) | 32 (≈ 60 µM) |  | 0.25 (≈ 0.469 µM) | 0.5 (≈ 0.937 µM) | 8 (≈ 15 µM) | 4 (≈ 7.5 µM) | 4 (≈ 7.5 µM) | 0.125 (≈ 0.234 µM) | 2 (≈ 3.75 µM) | 1 (≈ 1.87 µM)
CN(C)CCOc1c2c(c(O)c3cc(CN4CCC4)ccc13)C(=O)C1=C(O)[C@]3(O)C(=O)C(C(N)=O)=C(O)[C@@H](N(C)C)[C@@H]3C[C@@H]1C2 | > 32 | 4 (≈ 6.44 µM) | 8 (≈ 12.9 µM) | > 32 | > 32 | 16 (≈ 25.8 µM) | 2 (≈ 3.22 µM) | 4 (≈ 6.44 µM) | > 32 | 32 (≈ 51.6 µM) |  | 1 (≈ 1.61 µM) | 8 (≈ 12.9 µM) | 8 (≈ 12.9 µM)
CNC(=O)Oc1c2c(c(O)c3cc(CN4CCC4)ccc13)C(=O)C1=C(O)[C@]3(O)C(=O)C(C(N)=O)=C(O)[C@@H](N(C)C)[C@@H]3C[C@@H]1C2 | > 32 |  | 8 (≈ 13.2 µM) | > 32 | > 32 | > 32 | 4 (≈ 6.59 µM) | 8 (≈ 13.2 µM) | > 32 | > 32 |  | 1 (≈ 1.65 µM) |  | 32 (≈ 52.8 µM)
CCCNc1c2c(c(O)c3cc(CN4CCC4)ccc13)C(=O)C1=C(O)[C@]3(O)C(=O)C(C(N)=O)=C(O)[C@@H](N(C)C)[C@@H]3C[C@@H]1C2 | 16 (≈ 27.1 µM) | 4 (≈ 6.77 µM) | 4 (≈ 6.77 µM) | > 32 | > 32 | > 32 | 2 (≈ 3.39 µM) | 4 (≈ 6.77 µM) | > 32 | 32 (≈ 54.2 µM) | 16 (≈ 27.1 µM) | 0.5 (≈ 0.846 µM) |  | 16 (≈ 27.1 µM)
CCCN(CCC)c1c2c(c(O)c3cc(CN4CCC4)ccc13)C(=O)C1=C(O)[C@]3(O)C(=O)C(C(N)=O)=C(O)[C@@H](N(C)C)[C@@H]3C[C@@H]1C2 | 8 (≈ 12.6 µM) | 0.5 (≈ 0.79 µM) | 0.5 (≈ 0.79 µM) | > 32 | > 32 | > 32 | 0.5 (≈ 0.79 µM) | 0.5 (≈ 0.79 µM) | > 32 | > 32 | 4 (≈ 6.32 µM) | 0.125 (≈ 0.198 µM) |  | 32 (≈ 50.6 µM)
CN(C)[C@@H]1C(O)=C(C(N)=O)C(=O)[C@@]2(O)C(O)=C3C(=O)c4c(cc5ccccc5c4O)C[C@H]3C[C@@H]12 | 8 (≈ 17.2 µM) |  | 0.5 (≈ 1.08 µM) |  | > 32 |  | 0.25 (≈ 0.538 µM) | 1 (≈ 2.15 µM) | > 32 |  |  | 0.25 (≈ 0.538 µM) | 1 (≈ 2.15 µM) | > 32
